Test results reported in ChEMBL document CHEMBL4190330, “Discovery of Potent and Selective A2A Antagonists with Efficacy in Animal Models of Parkinson's Disease and Depression” (ACS Med Chem Lett, 2017).

Columns and labels:
[1] = target: T1, Adenosine receptor A2a (Homo sapiens, UniProt P29274); experiment: Displacement of [3H]ZM241385 from human A2A receptor expressed in HEK293 cell membranes after 90 mins radioligand binding assay
Summary of the method: (§1)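 Membranes from HEK-293 cells overexpressing the relevant human adenosine receptor subtype; all points in triplicate; Ki derived from 8-concentration IC50 curves.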

[2] = target: T2, Adenosine receptor A1 (Homo sapiens) (UniProt P30542); experiment: Displacement of [3H]-DPCPX from human A1 receptor expressed in HEK293 cell membranes at 1 uM after 90 mins radioligand binding assay relative to control
T2 sequence (whole entry): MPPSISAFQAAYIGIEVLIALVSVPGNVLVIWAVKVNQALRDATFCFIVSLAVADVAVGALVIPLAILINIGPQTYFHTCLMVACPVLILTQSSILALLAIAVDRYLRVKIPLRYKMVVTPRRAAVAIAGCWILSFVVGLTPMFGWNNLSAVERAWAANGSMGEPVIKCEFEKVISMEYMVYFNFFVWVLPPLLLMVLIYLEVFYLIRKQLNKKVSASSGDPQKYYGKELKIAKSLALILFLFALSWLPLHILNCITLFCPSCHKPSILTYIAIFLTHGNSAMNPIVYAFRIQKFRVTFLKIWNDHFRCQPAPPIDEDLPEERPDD

[3] = Metabolic stability in rat liver microsomes; format: ADME, microsome
[4] = Metabolic stability in human liver microsomes; format: ADME, microsome
[5] = target: T1, Adenosine receptor A2a; experiment: Antagonist activity at human A2A receptor expressed in HEK293 cell membranes assessed as reduction in CGS-21680-induced cAMP level pretreated for 15 mins followed by CGS-21680 addition measured after 30 mins by HTRF assay; format: functional, cell-based
Summary of the method: (§2)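 HTRF-based cAMP functional assay; each compound tested at 12 concentrations, every point in triplicate; Ki given as mean of two independent experiments (n=2).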

[6] = target: Adenosine receptor A2a (Rattus norvegicus, UniProt P30543); experiment: Antagonist activity at rat A2A receptor assessed as reduction in CGS-21680-induced cAMP level pretreated for 15 mins followed by CGS-21680 addition measured after 30 mins by HTRF assay; format: functional; summary of the method: as §2
[7] = target: T3, Adenosine receptor A1 (Homo sapiens, UniProt P30542); experiment: Displacement of [3H]-DPCPX from human A1 receptor expressed in HEK293 cell membranes after 90 mins radioligand binding assay; summary of the method: as §1
T3 sequence (P30542 whole entry): T2 sequence (whole entry)

[8] = organism: Homo sapiens; experiment: Selectivity ratio of Ki for displacement of [3H]-DPCPX from human A1 receptor expressed in HEK293 cell membranes to Ki for displacement of [3H]ZM241385 from human A2A receptor expressed in HEK293 cell membranes
Summary of the method: (§3)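 Radioligand binding used membranes from HEK-293 cells overexpressing each human adenosine receptor isoform. Points were run in triplicate, and 8-concentration IC50 curves were plotted to give Ki. The selectivity value is the Ki at the off-target isoform divided by the Ki at hA2A.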

[9] = organism: Homo sapiens; experiment: Selectivity ratio of Ki for displacement of [3H]-MRS-1754 from human A2B receptor expressed in HEK293 cell membranes to Ki for displacement of [3H]ZM241385 from human A2A receptor expressed in HEK293 cell membranes; summary of the method: as §3
[10] = organism: Homo sapiens; experiment: Selectivity ratio of Ki for displacement of [3H]-HEMADO from human A3 receptor expressed in HEK293 cell membranes to Ki for displacement of [3H]ZM241385 from human A2A receptor expressed in HEK293 cell membranes; summary of the method: as §3
[11] = Solubility of the compound at pH 7.4; format: physicochemical; conditions: buffer

T1 sequence (P29274 whole entry): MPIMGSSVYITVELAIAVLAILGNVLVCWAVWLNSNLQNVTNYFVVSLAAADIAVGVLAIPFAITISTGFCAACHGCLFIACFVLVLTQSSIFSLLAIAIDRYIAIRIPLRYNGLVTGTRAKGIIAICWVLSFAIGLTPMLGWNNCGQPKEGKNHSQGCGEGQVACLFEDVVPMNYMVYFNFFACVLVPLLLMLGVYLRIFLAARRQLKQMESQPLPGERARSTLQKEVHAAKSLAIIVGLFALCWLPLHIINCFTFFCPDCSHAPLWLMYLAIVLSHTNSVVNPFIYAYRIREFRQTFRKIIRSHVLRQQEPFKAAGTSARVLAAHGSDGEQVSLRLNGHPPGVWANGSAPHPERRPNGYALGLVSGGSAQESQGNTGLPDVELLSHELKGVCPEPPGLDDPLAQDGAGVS
Chain of Adenosine receptor A2a (Rattus norvegicus, UniProt P30543) (P30543 whole entry): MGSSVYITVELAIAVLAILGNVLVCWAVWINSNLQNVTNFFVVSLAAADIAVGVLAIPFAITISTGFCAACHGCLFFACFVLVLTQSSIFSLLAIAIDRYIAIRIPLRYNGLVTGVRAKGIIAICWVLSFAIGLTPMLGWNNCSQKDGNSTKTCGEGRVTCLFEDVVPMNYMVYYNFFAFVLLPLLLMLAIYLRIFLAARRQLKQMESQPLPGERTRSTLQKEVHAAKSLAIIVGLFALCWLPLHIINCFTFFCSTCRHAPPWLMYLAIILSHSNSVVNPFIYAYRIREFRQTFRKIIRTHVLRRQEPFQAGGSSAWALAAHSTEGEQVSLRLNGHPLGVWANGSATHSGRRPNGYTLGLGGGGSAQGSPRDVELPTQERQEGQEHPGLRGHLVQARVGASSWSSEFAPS

Row | SMILES | Ki [1] | inhibition [2] | Stability [3] | Stability [4] | Ki [5] | Ki [6] | Ki [7] | Ratio Ki [8] | Ratio Ki [9] | Ratio Ki [10] | solubility [11]
1 | COc1ccc(N2CCN(CCn3c(=O)n(C)c4c3nc(N)n3nc(-c5ccco5)nc43)CC2)cn1 | 4.5 nM | 61% | Stable | Stable | – | – | – | – | – | – | –
2 | Cc1ccc(N2CCN(CCn3c(=O)n(C)c4c3nc(N)n3nc(-c5ccco5)nc43)CC2)nc1 | 1.7 nM | 61% | Stable | Stable | 0.4 nM | 0.65 nM | – | – | – | – | –
3 | Cn1c(=O)n(CCN2CCN(c3ccc(OCCOC4CC4)cc3)CC2)c2nc(N)n3nc(-c4ccco4)nc3c21 | 2 nM | 66% | Stable | Stable | – | – | – | – | – | – | –
4 | COCCOc1ccc(N2CCN(CCn3c(=O)n(C)c4c3nc(N)n3nc(-c5nccs5)nc43)CC2)cc1 | 6.4 nM | 19% | Stable | Stable | 1.2 nM | 11.1 nM | – | – | – | – | –
5 | Cc1ccc(N2CCN(CCn3c(=O)n(C)c4c3nc(N)n3nc(-c5ccco5)nc43)CC2)cc1 | 1.4 nM | 45% | Stable | Stable | 1.1 nM | 0.74 nM | – | – | – | – | –
6 | COCCOc1cc(F)c(N2CCN(CCn3c(=O)n(C)c4c3nc(N)n3nc(-c5ccco5)nc43)CC2)cc1F | 0.9 nM | 58% | Stable | Stable | 1.2 nM | – | – | – | – | – | –
7 | Cn1c(=O)n(CCN2CCN(c3ccc(OC4CC4)cc3)CC2)c2nc(N)n3nc(-c4ccco4)nc3c21 | 0.3 nM | 50% | Stable | Stable | 0.25 nM | – | – | – | – | – | –
8 | Cc1nc2cc(N3CCN(CCn4c(=O)n(C)c5c4nc(N)n4nc(-c6ccco6)nc54)CC3)c(F)cc2o1 | 0.4 nM | 48% | Stable | Stable | 0.15 nM | 0.05 nM | – | – | – | – | –
9 | COCC(C)(C)Oc1ccc(N2CCN(CCn3c(=O)n(C)c4c3nc(N)n3nc(-c5ccco5)nc43)CC2)cc1 | 0.5 nM | 36% | Stable | Stable | 2.1 nM | 0.72 nM | – | – | – | – | –
10 | COc1ccc(N2CCN(CCn3c(=O)n(C)c4c3nc(N)n3nc(-c5ccco5)nc43)CC2)c(F)c1 | 0.4 nM | 45% | Stable | Stable | 0.06 nM | 0.06 nM | – | – | – | – | –
11 | Cn1c(=O)n(CCN2CCN(c3ccc(OC4CCOCC4)cc3)CC2)c2nc(N)n3nc(-c4ccco4)nc3c21 | 0.3 nM | 56% | Stable | Stable | 0.26 nM | – | – | – | – | – | –
12 | COCCOc1ccc(N2CCN(CCn3c(=O)n(C)c4c3nc(N)n3nc(-c5ccco5)nc43)CC2)cc1 | 2 nM | – | Stable | Stable | 0.42 nM | 0.28 nM | 1.7 µM | 850 | > 3000 | > 2000 | < 6 µM
13 | Cn1c(=O)n(CCN2CCN(c3nc(C(F)(F)F)cs3)CC2)c2nc(N)n3nc(-c4ccco4)nc3c21 | 1.2 nM | 58% | Stable | Stable | 0.9 nM | – | – | – | – | – | –
14 | Cn1c(=O)n(CCN2CCN(c3ccc(C(F)(F)F)cc3)CC2)c2nc(N)n3nc(-c4ccco4)nc3c21 | 3.1 nM | 57% | Stable | Stable | – | – | – | – | – | – | –
15 | COc1ccc(N2CCN(CCn3c(=O)n(C)c4c3nc(N)n3nc(-c5ccco5)nc43)CC2)cc1 | 1 nM | 58% | Stable | Stable | 0.21 nM | 0.58 nM | – | – | – | – | –
16 | Cn1c(=O)n(CCN2CCN(c3ccc(OC4CCOC4)cc3)CC2)c2nc(N)n3nc(-c4ccco4)nc3c21 (stereo not given) | 0.2 nM | 49% | Stable | Stable | 0.22 nM | – | – | – | – | – | –
17 | Cn1c(=O)n(CCN2CCN(c3ccc(C#N)c(F)c3)CC2)c2nc(N)n3nc(-c4ccco4)nc3c21 | 0.5 nM | 50% | Stable | Stable | 0.4 nM | – | – | – | – | – | –
18 | COCCOc1cccc(N2CCN(CCn3c(=O)n(C)c4c3nc(N)n3nc(-c5ccco5)nc43)CC2)c1 | 0.5 nM | 63% | Stable | Stable | 0.5 nM | 3.9 nM | – | – | – | – | –
19 | Cn1c(=O)n(CCN2CCN(c3ccc(OC(F)F)cc3)CC2)c2nc(N)n3nc(-c4ccco4)nc3c21 | 1.9 nM | 34% | Stable | Stable | 0.27 nM | 1.07 nM | – | – | – | – | –
20 | Cn1c(=O)n(CCN2CCN(c3ccc(C#N)cc3)CC2)c2nc(N)n3nc(-c4ccco4)nc3c21 | 0.6 nM | – | Stable | Stable | 0.3 nM | 1.15 nM | 5 µM | > 8000 | > 8000 | > 8000 | < 2 µM
21 | Cn1c(=O)n(CCN2CCN(c3ccc(F)cc3F)CC2)c2nc(N)n3nc(-c4ccco4)nc3c21 | 1 nM | 32% | Stable | Stable | 0.07 nM | – | – | – | – | – | –
22 | COCC(C)Oc1ccc(N2CCN(CCn3c(=O)n(C)c4c3nc(N)n3nc(-c5ccco5)nc43)CC2)cc1 (stereo not given) | 0.4 nM | 56% | Stable | Stable | 1.5 nM | 0.42 nM | – | – | – | – | –
23 | COCCOc1ccc(N2CCN(CCn3c(=O)n(C)c4c3nc(N)n3nc(-c5ccco5)nc43)CC2)cc1F | 0.7 nM | 68% | Stable | Stable | – | – | – | – | – | – | –
24 | COCCOc1c(F)cc(N2CCN(CCn3c(=O)n(C)c4c3nc(N)n3nc(-c5ccco5)nc43)CC2)cc1F | 0.6 nM | 65% | Stable | Stable | – | – | – | – | – | – | –
